Measured values from ChEMBL document CHEMBL3352771, “3-Cyano-3-aza-β-amino Acid Derivatives as Inhibitors of Human Cysteine Cathepsins” (ACS Med Chem Lett, 2014).
pKi: −log10 of the molar value.

biological target: Procathepsin L (Homo sapiens, UniProt P07711); assay: Inhibition of human cathepsin L using Z-Phe-Arg-pNA chromogenic substrate fluorogenic substrate incubated for 30 mins
How it was run: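 Duplicate measurements at five inhibitor concentrations. IC50 from nonlinear regression of steady-state rates, v_s = v0/(1+[I]/IC50). Ki obtained as IC50/(1+[S]/Km).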

Procathepsin L, sequence (P07711 whole entry): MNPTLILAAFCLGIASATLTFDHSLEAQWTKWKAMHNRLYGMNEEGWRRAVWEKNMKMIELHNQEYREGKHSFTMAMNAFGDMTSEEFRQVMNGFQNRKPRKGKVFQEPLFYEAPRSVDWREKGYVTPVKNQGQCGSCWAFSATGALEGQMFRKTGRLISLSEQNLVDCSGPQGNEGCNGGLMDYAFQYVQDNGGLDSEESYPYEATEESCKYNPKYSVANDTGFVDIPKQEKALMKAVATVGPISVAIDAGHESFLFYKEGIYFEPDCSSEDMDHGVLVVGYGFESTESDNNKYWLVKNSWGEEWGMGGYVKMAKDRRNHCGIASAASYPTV

Q: With CN(Cc1ccccc1)C(=O)CN(C#N)NC(=O)OC(C)(C)C as the compound, how does the pKi read?
A: The pKi was 6.64.

Q: With CCCN1CCN(c2ccc(C(=O)NC3(C(=O)NCC#N)CCCCC3)cc2)CC1 [BALICATIB] as the compound, how does the pKi read?
A: The pKi was 5.49.

Q: How did the pKi turn out when CN(C(=O)OC(C)(C)C)N(C#N)CC(=O)N1CCOCC1 was run?
A: Its pKi is 5.77.

Q: How did the pKi turn out when CC(C)(C)OC(=O)NN(C#N)CC(=O)N(Cc1ccccc1)Cc1ccccc1 was run?
A: The pKi was 6.73.

Q: How did the pKi turn out when CC(C)(C)OC(=O)NN(C#N)CC(=O)N1CCOCC1 was run?
A: Its pKi is 6.24.

biological target: T1, Cathepsin S (Homo sapiens, UniProt P25774); assay: Inhibition of human cathepsin S assessed half life for enzyme-inhibitor complex using Z-Phe-Arg-AMC fluorogenic substrate fluorogenic substrate incubated for 60 mins
How it was run: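 Complex half-lives calculated from koff values for cathepsin K and cathepsin S. Progress curves used fluorescence emission at 440 nm with excitation at 360 nm. First-order rate constants kobs plotted against inhibitor concentration.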
Target sequence in this assay (P25774 115-331 limits assumed): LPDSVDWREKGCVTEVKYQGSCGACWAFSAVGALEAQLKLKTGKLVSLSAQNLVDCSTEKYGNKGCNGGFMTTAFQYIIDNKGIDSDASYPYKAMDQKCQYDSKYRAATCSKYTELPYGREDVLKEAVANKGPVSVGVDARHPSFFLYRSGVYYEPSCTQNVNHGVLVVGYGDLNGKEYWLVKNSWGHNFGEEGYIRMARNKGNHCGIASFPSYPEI

Q: CC(C)(C)OC(=O)NN(C#N)CC(=O)N1CCOCC1 was tested. Which T1/2 did it give?
A: The T1/2 was 10 min.

biological target: Cathepsin K (Homo sapiens) (UniProt P43235); assay: Inhibition of human cathepsin K assessed as second order rate constant using Z-Leu-Arg-AMC fluorogenic substrate incubated for 60 mins
Sequence (P43235 whole entry, looked up): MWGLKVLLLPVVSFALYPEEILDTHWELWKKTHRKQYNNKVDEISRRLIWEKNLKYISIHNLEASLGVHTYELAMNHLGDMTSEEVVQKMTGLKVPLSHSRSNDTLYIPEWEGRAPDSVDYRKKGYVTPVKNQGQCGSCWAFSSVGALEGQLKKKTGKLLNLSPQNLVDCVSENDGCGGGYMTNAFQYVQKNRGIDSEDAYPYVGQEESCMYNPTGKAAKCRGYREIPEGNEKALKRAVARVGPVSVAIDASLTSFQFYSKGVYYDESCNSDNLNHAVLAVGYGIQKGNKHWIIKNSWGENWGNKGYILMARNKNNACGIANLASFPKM

Q: CN(Cc1ccccc1)C(=O)CN(C#N)NC(=O)OC(C)(C)C was tested. Which K did it give?
A: Its K is 28900 ×10³ /M/s.

Q: With CN(C(=O)OC(C)(C)C)N(C#N)CC(=O)N1CCOCC1 as the compound, how does the K read?
A: The K was 4.05 ×10³ /M/s.

Q: Which K does the source give for CC(C)(C)OC(=O)NN(C#N)CC(=O)N(Cc1ccccc1)Cc1ccccc1 here?
A: The K was 52900 ×10³ /M/s.

Q: Which K does the source give for CC(C)(C)OC(=O)NN(C#N)CC(=O)N1CCOCC1 here?
A: Its K is 19000 ×10³ /M/s.

biological target: T1, Cathepsin S; assay: Inhibition of human cathepsin S assessed as second order rate constant using Z-Phe-Arg-AMC fluorogenic substrate incubated for 60 mins
Target sequence in this assay (P25774 115-331 limits assumed): as the sequence (P25774 115-331 limits assumed) above

Q: With CN(Cc1ccccc1)C(=O)CN(C#N)NC(=O)OC(C)(C)C as the compound, how does the K read?
A: Its K is 1590 ×10³ /M/s.

Q: For CN(C(=O)OC(C)(C)C)N(C#N)CC(=O)N1CCOCC1, which K is on record?
A: Its K is 0.461 ×10³ /M/s.

Q: How did the K turn out when CC(C)(C)OC(=O)NN(C#N)CC(=O)N(Cc1ccccc1)Cc1ccccc1 was run?
A: Its K is 2580 ×10³ /M/s.

Q: For CC(C)(C)OC(=O)NN(C#N)CC(=O)N1CCOCC1, which K is on record?
A: The K was 757 ×10³ /M/s.

biological target: T1, Cathepsin S; assay: Inhibition of human cathepsin S using Z-Phe-Arg-AMC fluorogenic substrate fluorogenic substrate incubated for 60 mins
How it was run: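 Z-Phe-Arg-AMC substrate at 40 μM final (0.74 × Km), monitored over 60 min. Duplicate runs at five inhibitor concentrations. Steady-state rates fitted by nonlinear regression, v_s = v0/(1+[I]/IC50). Ki converted using IC50/(1+[S]/Km).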
Target sequence in this assay (P25774 whole entry): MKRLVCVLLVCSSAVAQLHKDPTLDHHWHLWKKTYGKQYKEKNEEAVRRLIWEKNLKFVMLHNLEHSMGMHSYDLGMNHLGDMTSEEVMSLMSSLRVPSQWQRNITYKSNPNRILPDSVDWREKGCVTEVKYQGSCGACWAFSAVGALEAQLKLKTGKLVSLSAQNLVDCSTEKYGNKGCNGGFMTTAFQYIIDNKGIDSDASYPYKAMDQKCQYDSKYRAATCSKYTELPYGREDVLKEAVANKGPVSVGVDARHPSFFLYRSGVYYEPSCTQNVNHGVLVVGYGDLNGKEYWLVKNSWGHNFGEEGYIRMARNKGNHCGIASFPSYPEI

Q: How did the pKi turn out when CN(Cc1ccccc1)C(=O)CN(C#N)NC(=O)OC(C)(C)C was run?
A: The pKi was 9.75.

Q: With CCCN1CCN(c2ccc(C(=O)NC3(C(=O)NCC#N)CCCCC3)cc2)CC1 [BALICATIB] as the compound, how does the pKi read?
A: The pKi was 4.52.

Q: CN(C(=O)OC(C)(C)C)N(C#N)CC(=O)N1CCOCC1 was tested. Which pKi did it give?
A: The pKi was 6.10.

Q: CC(C)(C)OC(=O)NN(C#N)CC(=O)N(Cc1ccccc1)Cc1ccccc1 was tested. Which pKi did it give?
A: The pKi was 9.89.

Q: With CC(C)(C)OC(=O)NN(C#N)CC(=O)N1CCOCC1 as the compound, how does the pKi read?
A: The pKi was 9.11.

biological target: Cathepsin B (Homo sapiens, UniProt P07858); assay: Inhibition of human cathepsin B using Z-Arg-Arg-pNA chromogenic substrate fluorogenic substrate incubated for 30 mins
How it was run: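 Chromogenic readout with Z-Arg-Arg-pNA at 500 μM final (0.45 × Km), followed over 30 min. Duplicate runs at five inhibitor concentrations. IC50 obtained by nonlinear regression of steady-state rates, v_s = v0/(1+[I]/IC50). Ki derived as IC50/(1+[S]/Km).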

Q: With CN(Cc1ccccc1)C(=O)CN(C#N)NC(=O)OC(C)(C)C as the compound, how does the pKi read?
A: The pKi was 9.34.

Q: With CCCN1CCN(c2ccc(C(=O)NC3(C(=O)NCC#N)CCCCC3)cc2)CC1 [BALICATIB] as the compound, how does the pKi read?
A: The pKi was 5.42.

Q: With CN(C(=O)OC(C)(C)C)N(C#N)CC(=O)N1CCOCC1 as the compound, how does the pKi read?
A: Its pKi is 6.71.

Q: How did the pKi turn out when CC(C)(C)OC(=O)NN(C#N)CC(=O)N(Cc1ccccc1)Cc1ccccc1 was run?
A: Its pKi is 9.39.

Q: How did the pKi turn out when CC(C)(C)OC(=O)NN(C#N)CC(=O)N1CCOCC1 was run?
A: The pKi was 8.45.
